One series in a line: physchem. The note with it: phosphate buffer saline, pH 7.
Series [1] concerns the target Tyrosine-protein kinase JAK1 (Homo sapiens, UniProt P23458). The series is described as follows: Inhibition of recombinant JAK1 using Poly (Glu,Ala,Tyr) as substrate after 2 hrs by luminescence assay. An outline of the steps:
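Luciferase-coupled ATP-depletion luminescence assay in 50 mM Hepes pH 7.5 with MgCl₂, MnCl₂, BGP, DTT and orthovanadate, 2 h at room temperature. Conditions per target: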

Series [2] concerns the target T1, Receptor-type tyrosine-protein kinase FLT3 (Homo sapiens, UniProt P36888).
T1 sequence (P36888 whole entry): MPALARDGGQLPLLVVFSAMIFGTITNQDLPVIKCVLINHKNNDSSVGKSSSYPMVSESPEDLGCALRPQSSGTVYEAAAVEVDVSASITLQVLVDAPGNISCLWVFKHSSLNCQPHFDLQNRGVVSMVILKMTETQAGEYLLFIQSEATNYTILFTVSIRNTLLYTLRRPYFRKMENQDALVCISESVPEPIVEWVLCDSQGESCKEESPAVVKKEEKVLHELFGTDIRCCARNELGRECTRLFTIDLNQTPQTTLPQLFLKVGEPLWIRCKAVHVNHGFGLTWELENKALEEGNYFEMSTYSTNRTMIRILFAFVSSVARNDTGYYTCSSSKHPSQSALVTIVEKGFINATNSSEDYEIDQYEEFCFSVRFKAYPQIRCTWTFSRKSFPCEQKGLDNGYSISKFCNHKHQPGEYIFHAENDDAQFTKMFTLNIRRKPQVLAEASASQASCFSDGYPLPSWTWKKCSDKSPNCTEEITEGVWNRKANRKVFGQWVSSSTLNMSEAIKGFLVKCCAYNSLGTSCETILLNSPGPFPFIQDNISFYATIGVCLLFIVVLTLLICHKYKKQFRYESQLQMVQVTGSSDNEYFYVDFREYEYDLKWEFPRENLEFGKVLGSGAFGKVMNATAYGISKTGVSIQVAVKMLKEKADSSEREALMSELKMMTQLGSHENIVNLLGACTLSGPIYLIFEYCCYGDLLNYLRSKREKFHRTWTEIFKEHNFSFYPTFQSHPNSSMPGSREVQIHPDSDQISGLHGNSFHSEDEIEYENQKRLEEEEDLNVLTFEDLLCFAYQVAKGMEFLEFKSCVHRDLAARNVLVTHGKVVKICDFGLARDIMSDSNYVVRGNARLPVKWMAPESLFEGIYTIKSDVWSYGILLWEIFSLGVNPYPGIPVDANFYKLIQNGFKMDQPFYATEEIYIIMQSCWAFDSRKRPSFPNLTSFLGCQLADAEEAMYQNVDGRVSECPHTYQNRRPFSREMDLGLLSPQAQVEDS
The series is described as follows: Inhibition of recombinant FLT3 using Poly (Glu,Tyr) as substrate after 2 hrs by luminescence assay.

Series [3] addresses Cyclin-dependent kinase 2/cyclin A (Homo sapiens, UniProt P24941). The series is described as follows: Inhibition of recombinant CDK2/Cyclin A using RbinG as substrate after 2 hrs by luminescence assay. The format is protein-complex assay.
In series [4] the target is T2, Tyrosine-protein kinase JAK3 (Homo sapiens, UniProt P52333).
T2 sequence (P52333 whole entry): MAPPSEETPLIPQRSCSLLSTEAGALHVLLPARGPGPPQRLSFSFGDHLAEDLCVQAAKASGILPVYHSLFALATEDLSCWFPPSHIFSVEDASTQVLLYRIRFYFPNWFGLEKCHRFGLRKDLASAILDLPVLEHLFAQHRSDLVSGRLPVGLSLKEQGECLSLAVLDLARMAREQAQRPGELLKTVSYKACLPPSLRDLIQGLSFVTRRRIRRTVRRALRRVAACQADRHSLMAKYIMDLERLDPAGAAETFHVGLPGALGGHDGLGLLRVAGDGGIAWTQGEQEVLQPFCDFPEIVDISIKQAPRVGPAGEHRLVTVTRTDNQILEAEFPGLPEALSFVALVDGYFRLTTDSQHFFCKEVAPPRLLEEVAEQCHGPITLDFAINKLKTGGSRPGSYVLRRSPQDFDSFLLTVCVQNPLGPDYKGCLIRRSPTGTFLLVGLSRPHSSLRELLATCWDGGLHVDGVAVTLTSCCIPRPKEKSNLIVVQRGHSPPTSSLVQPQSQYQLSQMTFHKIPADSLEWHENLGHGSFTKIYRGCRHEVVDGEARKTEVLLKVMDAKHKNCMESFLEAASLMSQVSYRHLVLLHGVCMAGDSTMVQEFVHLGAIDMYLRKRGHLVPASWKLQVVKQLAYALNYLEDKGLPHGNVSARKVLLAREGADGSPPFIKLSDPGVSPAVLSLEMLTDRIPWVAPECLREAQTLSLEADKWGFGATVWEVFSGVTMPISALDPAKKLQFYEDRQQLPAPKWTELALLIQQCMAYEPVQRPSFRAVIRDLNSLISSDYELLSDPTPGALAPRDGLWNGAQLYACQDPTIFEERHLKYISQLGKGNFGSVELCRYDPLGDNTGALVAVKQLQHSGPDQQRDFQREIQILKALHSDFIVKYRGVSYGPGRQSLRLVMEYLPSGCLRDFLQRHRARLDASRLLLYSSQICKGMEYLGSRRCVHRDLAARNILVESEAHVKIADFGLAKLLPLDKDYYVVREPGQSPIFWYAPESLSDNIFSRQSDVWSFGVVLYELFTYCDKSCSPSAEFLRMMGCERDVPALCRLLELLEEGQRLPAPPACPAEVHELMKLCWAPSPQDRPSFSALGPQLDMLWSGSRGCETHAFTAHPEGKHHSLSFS
The series is described as follows: Inhibition of recombinant JAK3 using Poly (Glu,Ala,Tyr) as substrate after 2 hrs by luminescence assay.

In series [5] the target is Tyrosine-protein kinase JAK2 (Homo sapiens, UniProt O60674). The series is described as follows: Inhibition of recombinant JAK2 using Poly (Glu,Ala,Tyr) as substrate after 2 hrs by luminescence assay.
Chain of Tyrosine-protein kinase JAK2 (O60674 whole entry): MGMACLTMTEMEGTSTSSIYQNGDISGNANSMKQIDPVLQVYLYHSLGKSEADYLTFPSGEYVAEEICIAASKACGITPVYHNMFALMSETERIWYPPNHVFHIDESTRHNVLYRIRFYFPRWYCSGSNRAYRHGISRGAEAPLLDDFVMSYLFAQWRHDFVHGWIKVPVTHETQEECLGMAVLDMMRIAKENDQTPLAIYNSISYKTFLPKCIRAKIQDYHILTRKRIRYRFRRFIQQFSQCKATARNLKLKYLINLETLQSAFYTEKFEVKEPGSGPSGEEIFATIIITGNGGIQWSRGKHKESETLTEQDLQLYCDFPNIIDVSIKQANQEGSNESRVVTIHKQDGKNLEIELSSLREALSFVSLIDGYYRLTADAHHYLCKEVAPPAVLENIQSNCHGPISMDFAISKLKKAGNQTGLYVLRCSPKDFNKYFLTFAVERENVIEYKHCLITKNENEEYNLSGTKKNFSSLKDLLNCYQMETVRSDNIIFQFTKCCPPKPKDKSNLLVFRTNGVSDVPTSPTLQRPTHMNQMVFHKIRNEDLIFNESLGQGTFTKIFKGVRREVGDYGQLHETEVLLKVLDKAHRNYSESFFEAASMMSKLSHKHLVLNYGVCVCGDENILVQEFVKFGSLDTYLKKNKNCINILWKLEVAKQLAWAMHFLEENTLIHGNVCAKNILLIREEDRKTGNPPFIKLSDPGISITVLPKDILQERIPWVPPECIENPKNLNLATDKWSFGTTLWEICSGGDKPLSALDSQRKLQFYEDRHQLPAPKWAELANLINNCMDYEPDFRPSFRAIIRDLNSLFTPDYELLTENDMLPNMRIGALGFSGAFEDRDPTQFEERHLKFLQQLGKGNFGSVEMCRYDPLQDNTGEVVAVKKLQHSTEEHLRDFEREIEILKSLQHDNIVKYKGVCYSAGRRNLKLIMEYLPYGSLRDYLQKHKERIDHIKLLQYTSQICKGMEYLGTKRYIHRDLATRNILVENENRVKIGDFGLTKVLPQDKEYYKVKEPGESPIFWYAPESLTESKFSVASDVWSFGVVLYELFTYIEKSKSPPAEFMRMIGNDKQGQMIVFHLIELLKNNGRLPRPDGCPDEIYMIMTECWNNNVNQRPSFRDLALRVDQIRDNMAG
Series [6] concerns the target Non-receptor tyrosine-protein kinase TYK2 (Homo sapiens, UniProt P29597). The series is described as follows: Inhibition of recombinant TYK2.
Series [7] in a line: in vitro. The note with it: mouse, liver microsomes. (Microsomes from liver hold many membrane-bound enzymes, among them those of drug oxidation.)
The nature of series [8]: in vitro. The note with it: PAMPA.
Series [9] can be described thus: in vitro. The note with it: human, liver microsomes.
A further series deals with Cytochrome P450 2D6 (Homo sapiens, UniProt P10635).
Chain of Cytochrome P450 2D6 (P10635 whole entry): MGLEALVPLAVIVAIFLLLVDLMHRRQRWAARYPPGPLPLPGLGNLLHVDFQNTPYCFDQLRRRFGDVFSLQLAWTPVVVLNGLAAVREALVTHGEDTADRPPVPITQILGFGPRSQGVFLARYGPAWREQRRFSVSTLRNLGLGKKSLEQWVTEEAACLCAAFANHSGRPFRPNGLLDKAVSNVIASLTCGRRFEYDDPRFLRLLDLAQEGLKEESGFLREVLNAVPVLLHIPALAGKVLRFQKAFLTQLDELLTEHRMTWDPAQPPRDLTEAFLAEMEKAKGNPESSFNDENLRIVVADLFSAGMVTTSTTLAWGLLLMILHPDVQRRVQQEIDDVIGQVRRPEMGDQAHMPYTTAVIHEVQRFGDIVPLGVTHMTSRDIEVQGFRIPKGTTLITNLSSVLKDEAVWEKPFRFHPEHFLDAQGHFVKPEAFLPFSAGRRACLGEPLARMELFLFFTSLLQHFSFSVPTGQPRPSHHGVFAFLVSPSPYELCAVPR
Series [10] in a line: Antiproliferative activity against mouse BA/F3 cells harboring JAK2 V617F mutation assessed as cell viability after 48 hrs by Cell titer Glo assay. The format is functional. To be noted: BaF3, 48 h.
In a further series the target is Cytochrome P450 3A4 (Homo sapiens, UniProt P08684).
Chain of Cytochrome P450 3A4 (P08684 whole entry): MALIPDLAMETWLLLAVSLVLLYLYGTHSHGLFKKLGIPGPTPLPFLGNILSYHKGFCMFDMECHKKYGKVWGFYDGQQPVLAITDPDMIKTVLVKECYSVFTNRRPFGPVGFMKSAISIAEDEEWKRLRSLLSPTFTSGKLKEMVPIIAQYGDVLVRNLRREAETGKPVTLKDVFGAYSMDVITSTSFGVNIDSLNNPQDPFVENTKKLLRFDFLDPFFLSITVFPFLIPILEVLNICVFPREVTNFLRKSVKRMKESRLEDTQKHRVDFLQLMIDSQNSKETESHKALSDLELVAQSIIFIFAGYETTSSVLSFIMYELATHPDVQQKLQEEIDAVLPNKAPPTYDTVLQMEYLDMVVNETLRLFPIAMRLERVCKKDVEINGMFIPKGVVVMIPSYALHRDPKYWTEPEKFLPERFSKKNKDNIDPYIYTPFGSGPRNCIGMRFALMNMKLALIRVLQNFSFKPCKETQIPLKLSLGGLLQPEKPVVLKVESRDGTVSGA
Another series concerns MV4-11. The series is described as follows: Antiproliferative activity against human MV4-11 cells harboring FLT3 […] mutant assessed as cell viability after 48 hrs by Cell titer Glo assay. The format is functional. To be noted: MV4-11, 48 h. On the technique in general: Cellular ATP, detected with luciferase, serves as a proxy for viable cell number.

pIC50: −log10 of the molar value. Values after ≈ are worked out from the molar mass of the structure shown.

Chain of Tyrosine-protein kinase JAK1 (P23458 whole entry): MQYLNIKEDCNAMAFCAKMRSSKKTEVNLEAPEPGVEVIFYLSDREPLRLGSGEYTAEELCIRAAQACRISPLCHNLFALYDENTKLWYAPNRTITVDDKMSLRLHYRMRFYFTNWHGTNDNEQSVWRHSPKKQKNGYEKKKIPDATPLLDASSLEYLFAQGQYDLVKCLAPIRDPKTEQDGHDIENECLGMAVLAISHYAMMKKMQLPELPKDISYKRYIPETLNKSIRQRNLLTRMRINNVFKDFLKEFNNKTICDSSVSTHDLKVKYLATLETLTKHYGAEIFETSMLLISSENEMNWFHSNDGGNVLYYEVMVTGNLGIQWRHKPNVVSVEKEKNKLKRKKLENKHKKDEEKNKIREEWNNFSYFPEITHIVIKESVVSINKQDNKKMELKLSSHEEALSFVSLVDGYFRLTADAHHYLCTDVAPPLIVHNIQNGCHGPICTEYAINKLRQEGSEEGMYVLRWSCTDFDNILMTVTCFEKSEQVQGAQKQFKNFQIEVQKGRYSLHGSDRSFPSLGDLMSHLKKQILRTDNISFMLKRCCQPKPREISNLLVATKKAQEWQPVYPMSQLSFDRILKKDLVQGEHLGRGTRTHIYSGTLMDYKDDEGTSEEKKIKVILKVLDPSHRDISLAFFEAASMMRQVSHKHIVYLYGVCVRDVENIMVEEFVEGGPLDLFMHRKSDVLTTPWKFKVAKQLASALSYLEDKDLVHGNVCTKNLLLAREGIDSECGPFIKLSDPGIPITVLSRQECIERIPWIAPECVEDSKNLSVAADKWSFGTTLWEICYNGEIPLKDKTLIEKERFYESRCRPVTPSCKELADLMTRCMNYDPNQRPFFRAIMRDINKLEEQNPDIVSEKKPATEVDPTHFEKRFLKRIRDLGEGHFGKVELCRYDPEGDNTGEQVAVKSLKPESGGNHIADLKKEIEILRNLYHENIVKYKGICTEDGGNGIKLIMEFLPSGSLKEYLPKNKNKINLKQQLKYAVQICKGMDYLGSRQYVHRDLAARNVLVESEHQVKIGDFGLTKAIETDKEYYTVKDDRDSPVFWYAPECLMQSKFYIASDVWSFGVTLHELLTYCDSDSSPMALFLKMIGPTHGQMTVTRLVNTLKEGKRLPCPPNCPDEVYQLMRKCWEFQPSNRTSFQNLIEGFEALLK
Chain of Non-receptor tyrosine-protein kinase TYK2 (P29597 whole entry): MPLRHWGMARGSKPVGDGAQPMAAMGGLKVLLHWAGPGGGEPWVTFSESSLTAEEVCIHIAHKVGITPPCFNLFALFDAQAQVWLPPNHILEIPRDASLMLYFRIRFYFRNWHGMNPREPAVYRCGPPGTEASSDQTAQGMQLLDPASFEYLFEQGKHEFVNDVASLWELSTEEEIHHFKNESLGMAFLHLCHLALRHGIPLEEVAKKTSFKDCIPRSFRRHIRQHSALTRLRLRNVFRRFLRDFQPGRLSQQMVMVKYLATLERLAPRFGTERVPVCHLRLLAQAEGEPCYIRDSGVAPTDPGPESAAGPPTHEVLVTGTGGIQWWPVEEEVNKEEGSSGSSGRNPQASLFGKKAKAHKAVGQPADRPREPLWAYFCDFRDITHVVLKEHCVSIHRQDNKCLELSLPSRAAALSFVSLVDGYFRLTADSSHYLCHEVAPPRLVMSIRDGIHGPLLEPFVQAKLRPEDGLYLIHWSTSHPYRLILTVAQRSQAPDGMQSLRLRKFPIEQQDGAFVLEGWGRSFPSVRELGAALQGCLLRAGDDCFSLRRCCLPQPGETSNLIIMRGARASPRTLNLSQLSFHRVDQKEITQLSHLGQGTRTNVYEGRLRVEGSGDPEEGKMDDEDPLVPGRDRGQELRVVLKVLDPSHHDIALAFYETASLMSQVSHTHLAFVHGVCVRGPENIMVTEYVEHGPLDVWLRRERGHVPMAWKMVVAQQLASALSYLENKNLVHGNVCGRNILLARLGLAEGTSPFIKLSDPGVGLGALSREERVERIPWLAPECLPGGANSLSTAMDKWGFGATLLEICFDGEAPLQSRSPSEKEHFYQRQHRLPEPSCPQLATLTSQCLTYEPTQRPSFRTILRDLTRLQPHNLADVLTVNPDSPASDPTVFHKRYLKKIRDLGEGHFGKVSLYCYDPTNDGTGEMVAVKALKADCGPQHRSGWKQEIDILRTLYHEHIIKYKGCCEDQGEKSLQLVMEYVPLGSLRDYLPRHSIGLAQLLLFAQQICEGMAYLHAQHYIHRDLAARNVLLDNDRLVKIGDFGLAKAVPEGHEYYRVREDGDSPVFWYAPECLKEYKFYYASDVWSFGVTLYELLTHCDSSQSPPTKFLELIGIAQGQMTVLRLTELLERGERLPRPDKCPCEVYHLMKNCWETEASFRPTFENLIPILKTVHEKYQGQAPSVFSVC

Consider `C1=CCOc2cccc(c2)Nc2nccc(n2)-c2cccc(c2)OCC1` (mixture of isomers), for which, in the series “physchem”, the solubility – broadly, how much of the substance goes into solution per volume – is below 10 µg/mL. Further, the pIC50 – broadly, the negative decadic logarithm of the IC50, by convention in mol/L – in series [1] is below 5.00; in series [2] it was 6.06; in series [3] it was 6.48; in [4] it was below 5.00; in series [5], 6.64; in series [6] it was 7.15.
`OCCN1CCN(c2ccc3cc2COCC=CCOCc2cccc(c2)-c2ccnc(n2)N3)CC1`: in “physchem”, the solubility was 150 µg/mL (≈ 308 µM). Besides, the pIC50 in series [1] is 5.51; in [2], 7.15; in [3] it was 5.43; in series [4] it was 5.60; in series [5], 7.08; in series [6], 6.80.
In turn, `C1=CCOCc2cccc(c2)-c2ccnc(n2)Nc2cc(cc(OCCN3CCOCC3)c2)COC1` (mixture of isomers) gave a solubility in “physchem” of 40 µg/mL. Further, the pIC50 in series [1] is 5.62; in [2], 7.72; in series [3] it was 5.57; in series [4] it was 5.48; in series [5] it was 7.02; in [6], 7.09.
Turning to `C1=CCOCc2cc(ccc2OCCN2CCCCC2)Nc2nccc(n2)-c2cccc(c2)COC1` (mixture of isomers), the half-life (in general, the time in which the quantity being followed falls by half) at 5 µM in “in vitro [7]” is 11 min; in “in vitro [9]” it was above 60 min. Further, the pIC50 in series [1] was 6.02; in series [2], 7.59; in [3], 5.57; in [4], 6.12; against Cytochrome P450 2D6 it was below 5.00; in series [5] it was 7.82. In addition, the pIC50 was 7.08 in series [6] and 6.43 at Cytochrome P450 3A4. Besides, the Papp – broadly, the rate of passage across a membrane or cell layer, normalised by area and donor concentration – at 5 h, 1 µM in the series “in vitro [8]” amounted to 3.93 ×10⁻⁶ cm/s. For the same compound, the GI50 (usually the concentration at which growth is held to half of that of the control) in series [10] was 160 nM.
With `C1=CCOCc2cccc(c2)-c2ccnc(n2)Nc2cc(cc(OCCN3CCCC3)c2)COC1` (mixture of isomers), the solubility in the series “physchem” was 145 µg/mL. Also, the pIC50 in series [1] was 5.68; in series [2], 7.66; in series [3] it was 6.24; in series [4], 6.08; in series [5] it was 7.32; in series [6] it was 7.10.
`C1=CCOCc2cc(ccc2N2CCNCC2)Nc2nccc(n2)-c2cccc(c2)COC1` (mixture of isomers): in the series “physchem”, the solubility amounted to 8.79 µg/mL. Further, the pIC50 in series [1] is 5.60; in [2], 7.31; in [3], 5.47; in series [4], 5.80; in series [5], 7.08; in [6] it was 6.85.
As for `COc1ccc2cc1COCC=CCOCc1cc(ccc1OCCN1CCCC1)Nc1nccc-2n1` (mixture of isomers), the half-life at 5 µM in the series “in vitro [7]” was 29 min; in “in vitro [9]” it was above 60 min. In “physchem”, the solubility is 60.8 µg/mL. The pIC50 was below 5.00 in [1]; 7.04 in [2]; below 5.00 in series [3]; 6.05 in [4]; below 5.00 against Cytochrome P450 2D6; 7.72 in series [5]. Further, the pIC50 in series [6] is 6.74; at Cytochrome P450 3A4, below 5.00. This compound also returned a Papp at 5 h, 1 µM in “in vitro [8]” of 10.1 ×10⁻⁶ cm/s. The GI50 in series [10] was found to be 100 nM; with MV4-11, 85 nM.
For the compound `Cc1cnc2nc1-c1cccc(c1)COCC=CCOCc1cc(ccc1OCCN1CCCC1)N2`, the half-life at 5 µM in “in vitro [7]” is 40 min; in “in vitro [9]”, above 60 min. Besides, the pIC50 is 6.00 in series [1]; 7.72 in [2]; 7.05 in series [4]; 8.15 in series [5]; 7.24 in series [6]. Besides, the GI50 in [10] is 180 nM; with MV4-11, 51 nM.
In “physchem”, `COc1ccc2cc1COCC=CCOc1cccc(c1)-c1ccnc(n1)N2` (mixture of isomers) yielded a solubility below 10 µg/mL. In addition, the pIC50 in [1] is 5.24; in [2], 7.11; in series [3] it was 6.44; in series [5], 6.59; in [6], 6.92.
Regarding `CCN(CC)CCOc1ccc2cc1COCC=CCOCc1cccc(c1)-c1ccnc(n1)N2` (mixture of isomers), the half-life at 5 µM was determined as 16 min in “in vitro [7]” and 44 min in the series “in vitro [9]”. The same compound returned a solubility in “physchem” of 147 µg/mL. Also, the pIC50 in [1] is 5.46; in series [2], 7.54; in [3], 5.33; in series [4] it was 6.21; at Cytochrome P450 2D6, below 5.00; in series [5], 7.62. In addition, the values for the pIC50 (in [6]; against Cytochrome P450 3A4) were 7.10 and 5.55, respectively. The compound also returned a Papp at 5 h, 1 µM in “in vitro [8]” of 15.8 ×10⁻⁶ cm/s. Also, the GI50 stood at 150 nM in [10] and 37 nM in the series with MV4-11.

Source of the values: ChEMBL document CHEMBL2176955, “Discovery of the macrocycle 11-(2-pyrrolidin-1-yl-ethoxy)-14,19-dioxa-5,7,26-triaza-tetracyclo[19.3.1.1(2,6).1(8,12)]heptacosa-1(25),2(26),3,5,8,10,12(27),16,21,23-decaene (SB1518), a potent Janus kinase 2/fms-like tyrosine kinase-3 (JAK2/FLT3) inhibitor for the treatment of myelofibrosis and …” (J Med Chem, 2011).
